Results as given in ChEMBL document CHEMBL1817543, “New nitric oxide or hydrogen sulfide releasing aspirins” (J Med Chem, 2011).
Active and inactive are the calls of the source. The calls are words filed in the database; no cut-off is given here.

What was measured:
[1] = Half life in human serum at 200 uM by RP-HPLC analysis; type: ADME
Summary of the method: (§1)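 DMSO stock (10 mM) added to prewarmed human serum (male AB plasma) to a final 200 μM. Incubated at 37 ± 0.5 °C; aliquots deproteinized with acetonitrile containing 0.1% TFA. Parent, aspirin and metabolites quantified by RP-HPLC, calibration 1–200 μM. Pseudo-first-order half-life; peak aspirin expressed as % of initial carbonate. At least triplicate.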

[2] = Antiaggregatory activity in plasma rich human platelets assessed as inhibition of collagen-induced platelet aggregation preincubated for 10 mins before collagen challenge measured 10 mins after stimulus addition; type: functional
Summary of the method: (§2)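 Human PRP from citrated venous blood of drug-free healthy volunteers, centrifuged 210g for 20 min. Compound (vehicle 0.5% DMSO) preincubated 10 min, then collagen at submaximal 0.8–1.5 μg/mL. Light-transmission aggregometry with stirring at 1000 rpm, 37 °C, recorded 10 min. Reported as % inhibition versus control (at 300 μM) or IC50 by nonlinear regression. At least five experiments.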

[3] = Chemical stability of the compound in acidic medium assessed as unchanged compound after 3 hrs at pH 1 by RP-HPLC analysis; type: physicochemical; settings: read-out: Stability
Summary of the method: (§3)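 A 0.5 mM DMSO solution (2 mL) was diluted to 10 mL with 0.1 M HCl (pH 1.0) or 50 mM phosphate buffer (pH 7.4). Held at 37 ± 0.5 °C and sampled over time by RP-HPLC on C18 with acetonitrile/water 0.1% TFA gradient. Percent unchanged reported at 3 h. Triplicate.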

[4] = Chemical stability of the compound in phosphate buffer assessed as unchanged compound after 3 hrs at pH 7.4 by RP-HPLC analysis; type: physicochemical; settings: read-out: Stability; summary of the method: as §3
Homo sapiens = species on record: Homo sapiens; assay: Chemical stability of compound in human serum assessed as maximal amount of aspirin released; type: ADME; summary of the method: as §1
Aorta [5] = assay: Vasodilatory activity at endothelium denuded Wistar rat thoracic aorta assessed as relaxation of phenylephrine-induced contraction preincubated for 30 mins before phenylephrine challenge in presence of 1 uM soluble guanylate cyclase inhibitor H-[1,2,4]Oxadiazolo[4,3-a]quinoxalin-1-one; type: functional, tissue-based
Summary of the method: (§4)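 Male Wistar rat (180–200 g) thoracic aorta strips at 37 °C, 95% O2/5% CO2, pH 7.4, equilibrated 1.5 h, then precontracted with 1 μM L-phenylephrine. Cumulative vasodilator concentrations added at plateau; isometric recording. EC50 ± SEM from at least five experiments. ODQ runs: 1 μM inhibitor added before contraction, preincubated ≥30 min before vasodilator.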

Aorta [6] = assay: Vasodilatory activity at endothelium denuded Wistar rat thoracic aorta assessed as relaxation of phenylephrine-induced contraction; type: functional, tissue-based; summary of the method: as §4
Platelet = assay: Antiaggregatory activity in plasma rich human platelets assessed as inhibition of collagen-induced platelet aggregation at 300 uM preincubated for 10 mins before collagen challenge measured 10 mins after stimulus addition; type: functional; summary of the method: as §2
Aorta [7] = assay: Vasodilatory activity at endothelium denuded Wistar rat thoracic aorta assessed as relaxation of KCl-induced contraction preincubated for 30 mins before KCl challenge in presence of 10 uM ATP-modulated K+ channel inhibitor glibenclamide; type: functional, tissue-based
Summary of the method: (§5)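 Endothelium-denuded thoracic aorta strips from male Wistar rats (180–200 g) at 37 °C, gassed 95% O2/5% CO2, pH 7.4. Equilibrated 1.5 h, contracted with 25 mM KCl, then cumulative compound concentrations added at plateau; isometric tension recorded. EC50 ± SEM; at least five experiments. For glibenclamide runs, 10 μM added before contraction, ≥30 min before vasodilator.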

Aorta [8] = assay: Vasodilatory activity at endothelium denuded Wistar rat thoracic aorta assessed as relaxation of KCL-induced contraction preincubated for 30 mins before KCL challenge; type: functional, tissue-based; summary of the method: as §5

| Compound | half-life at 200 µM [1] [min] | IC50 [2] [µM] | remaining at 3 h [3] [%] | remaining at 3 h [4] [%] | Activity (Homo sapiens) [%] | EC50 (Aorta [5]) [µM] | EC50 (Aorta [6]) [µM] | Activity (Platelet) | EC50 (Aorta [7]) [µM] | EC50 (Aorta [8]) [µM] |
| --- | --- | --- | --- | --- | --- | --- | --- | --- | --- | --- |
| CC(=O)Oc1ccccc1C(=O)OCOC(=O)OCCCO[N+](=O)[O-] | < 1 | 194 | 98 | 98 | 9 | – | – | – | – | – |
| O=[N+]([O-])OCCCc1ccc(O)cc1 | – | – | – | – | – | > 100 | 1 | – | – | – |
| CC(=O)Oc1ccccc1C(=O)O [ASPIRIN] | 63 | 54 | 90 | 90 | – | – | – | – | – | – |
| O=[N+]([O-])OCCCO [ABRUCOMSTAT] | – | – | – | – | – | > 100 | 4 | inactive | – | – |
| CC(=O)Oc1ccccc1C(=O)OCOC(=O)OCCOc1ccc(-c2cc(=S)ss2)cc1 | 3 | 16 | 98 | 96 | 42 | – | – | – | – | – |
| CC(=O)Oc1ccccc1C(=O)OCOC(=O)OCC(CO[N+](=O)[O-])O[N+](=O)[O-] (configuration not stated) | < 1 | 93 | 98 | 85 | 25 | – | – | – | – | – |
| CC(=O)Oc1ccccc1C(=O)OCOC(=O)Oc1ccc(CC(CO[N+](=O)[O-])O[N+](=O)[O-])cc1 (configuration not stated) | 2.2 | 103 | 98 | 95 | 34 | – | – | – | – | – |
| O=[N+]([O-])OCC(Cc1ccc(O)cc1)O[N+](=O)[O-] (configuration not stated) | – | – | – | – | – | > 100 | 0.13 | inactive | – | – |
| CC(=O)Oc1ccccc1C(=O)OCOC(=O)Oc1ccc(CCCO[N+](=O)[O-])cc1 | 1.6 | 68 | 98 | 98 | 40 | – | – | – | – | – |
| Oc1ccc(-c2cc(=S)ss2)cc1 | – | – | – | – | – | – | – | inactive | 17 | 5.9 |
| CC(=O)Oc1ccccc1C(=O)OCOC(=O)Oc1ccc(-c2cc(=S)ss2)cc1 | 2.1 | 150 | 96 | 80 | 36 | – | – | – | – | – |
| OCCOc1ccc(-c2cc(=S)ss2)cc1 | – | – | – | – | – | – | – | – | 16 | 8 |
